CHT allo act = allosteric activators of human choline transporter CHT | Q9GZV3 | B-score at 10 µM | CHT-expressing cells, membrane potential dye, choline EC20; hits give high values; LV-AA mutant CHT in HEK293 cells | hit rate 0.49% among 310,000;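 active means initial fluorescence not abnormally high and integrated response B-score, plate-corrected, over 3 SD above library mean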
Target sequence (Q9GZV3 whole entry, looked up): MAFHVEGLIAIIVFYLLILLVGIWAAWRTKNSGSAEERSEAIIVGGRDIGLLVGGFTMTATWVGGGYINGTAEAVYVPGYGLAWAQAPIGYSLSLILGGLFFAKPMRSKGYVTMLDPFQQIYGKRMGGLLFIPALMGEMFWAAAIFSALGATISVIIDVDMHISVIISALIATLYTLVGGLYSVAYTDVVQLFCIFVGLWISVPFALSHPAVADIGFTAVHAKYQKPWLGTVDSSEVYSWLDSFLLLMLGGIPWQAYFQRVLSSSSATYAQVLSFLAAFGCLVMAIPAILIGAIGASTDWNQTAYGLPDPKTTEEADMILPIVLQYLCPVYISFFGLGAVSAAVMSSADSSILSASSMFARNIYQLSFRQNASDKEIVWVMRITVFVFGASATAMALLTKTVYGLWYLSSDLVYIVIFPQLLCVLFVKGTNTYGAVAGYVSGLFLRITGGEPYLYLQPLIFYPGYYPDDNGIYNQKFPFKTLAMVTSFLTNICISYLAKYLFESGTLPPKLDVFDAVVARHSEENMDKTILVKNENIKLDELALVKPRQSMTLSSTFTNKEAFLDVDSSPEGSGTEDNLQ
HSF1 activator = increases HSF-1 driven luciferase reporter signal; NIH3T3-HGL HSF-1 luciferase reporter, MG132, 8 h; 100% = twice DMSO control signal; hit rate 1.7% among 300,000; activation, % at 9 µM;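 active means mean replicate activation of at least 50% with a set share of replicates each reaching 50%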;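 further: 0% = median of the neutral control wells and 100% = twice that signal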
PHOSPHO1 block = PHOSPHO1 (human) inhibition. Q8TCT1. recombinant PHOSPHO1, absorbance phosphatase assay. inhibition, % at 13.3 µM. hit rate 1.1% among 290,000. AID 1565; in the data active means inhibition above about 60%
HSF1 inhib = HSF1 inhibition | NIH3T3-HGL HSE-luciferase, MG132-induced, luminescence 8 h; hits give low values | activity change, negative = inhibition, % at 7.5 µM (by protocol) | hit rate 0.77% among 300,000 | AID 2098;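 active means more than half of replicate wells show activity change below -50%, luminescence cut by over half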;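 further: luciferase reports HSF-1 transcriptional activity via heat shock element; 0% = median of DMSO wells and -100% = zero luminescence signal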
Hep lipid drop = modulators of hepatic lipid droplet formation; AML12 mouse hepatocytes, oleate lipid droplets, BODIPY imaging; inhibition, % at 6.5 µM; hit rate 0.4% among 240,000; AID 1656;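 active means lipid droplet intensity inhibited by at least 50%, with more than 500 cells counted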
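Test system: AML12 hepatocytes (mouse); reagent: oleate loading, 100 µM; dosing: one dose, 6.5 µM compound; incubation: overnight exposure; signal: fluorescence imaging, 20x objective, two fields per well; read-out basis: % inhibition of corrected integrated BODIPY droplet signal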
CHT inh = inhibits the human high affinity choline transporter; Q9GZV3; CHT-expressing cells, membrane potential dye, choline response; hits give low values; B-score at 10 µM; hit rate 0.86% among 310,000; AID 488975;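 active means B-score over 3 SD under the library average, and starting fluorescence ratio not unusually high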;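 further: choline stimulus applied at its EC90 after an EC20 pre-addition; B-score computed on integrated fluorescence ratio after choline addition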
CHT activ conf = confirmation of human choline transporter (CHT) activators | hit rate 91% among 2,500 | activation, % at 10 µM | CHT-expressing cells, membrane potential dye fluorescence (FDSS); % of choline EC20–EC90 response window; HEK293 expressing CHT LV-AA mutant; choline added at its EC20 | shares compounds with CHT allo act | AID 504833;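 active means primary screen active, with duplicate mean activation above negative control mean plus 3 SD, cut at about 11% in these data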
HEK293 MP dye = activity in parental HEK293 cells lacking CHT | shares compounds with CHT allo act | membrane potential dye fluorescence (FDSS); measured after EC20 choline addition | ratio readout change at 10 µM, hits read low | hit rate 62% among 2,500 | AID 623908;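 active means duplicate-averaged ratio beyond 3 SD from buffer wells, up or down, though filed actives are nearly all decreases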
* = called active by the depositor. Hits are enriched below; roughly 4.9% of the tested compounds scored in any of these assays.

What do the screens show for `CCOCCCNC(=O)c1ccc(OC2CCN(C(C)=O)CC2)c(OC)c1`?
CHT allo act: inactive; HSF1 activator: -8; HSF1 inhib: 0; Hep lipid drop: 15; CHT inh: inactive

What do the screens show for `CCCCCCCC[n+]1c(C)n(-c2ccccc2)c2ccc(NC(C)=O)cc21`?
CHT allo act: 10*; HSF1 activator: 7; PHOSPHO1 block: -12; HSF1 inhib: -3; Hep lipid drop: -13; CHT inh: inactive; CHT activ conf: 78*; HEK293 MP dye: -33*

What do the screens show for `N=c1n(CCO)c2ccccc2n1CCN1CCCCC1`?
CHT allo act: inactive; PHOSPHO1 block: -11; Hep lipid drop: -1; CHT inh: inactive; CHT activ conf: 35*; HEK293 MP dye: -34*

Results for CCSc1ccc2cc(OC)ccc2[n+]1CC ?
CHT allo act: 6.3*; HSF1 activator: -2; PHOSPHO1 block: 27; HSF1 inhib: 5; Hep lipid drop: -30; CHT inh: inactive; CHT activ conf: 40*; HEK293 MP dye: -54*

How did CCn1c(=O)cc(OCC(=O)NCCCN2CC(C)CC(C)C2)c2ccccc21 (configuration not stated) do in these assays?
CHT allo act: inactive; HSF1 activator: 24; PHOSPHO1 block: 7; HSF1 inhib: 6; Hep lipid drop: -4; CHT inh: inactive

How did Fc1ccc(C(CCNCc2ccccn2)c2ccc(Cl)cc2)cc1 (configuration not stated) do in these assays?
CHT allo act: inactive; HSF1 activator: 15; PHOSPHO1 block: 24; HSF1 inhib: 16; Hep lipid drop: 0; CHT inh: inactive; CHT activ conf: 16*; HEK293 MP dye: inactive

Results for Cn1c(=O)c2c(nc(NCCCO)n2C/C=C/c2ccccc2)n(C)c1=O ?
CHT allo act: inactive; HSF1 activator: 23; PHOSPHO1 block: 2; HSF1 inhib: -2; Hep lipid drop: -4; CHT inh: inactive

What do the screens show for `COc1ccc(C(=O)c2coc3ccc(O)c(CN4CCOCC4)c23)cc1`?
CHT allo act: inactive; HSF1 activator: 6; PHOSPHO1 block: 29; HSF1 inhib: 1; Hep lipid drop: -2; CHT inh: inactive; CHT activ conf: 18*; HEK293 MP dye: inactive

What do the screens show for `O=C(O)C1NCCc2ccccc21` (configuration not stated)?
CHT allo act: inactive; HSF1 activator: -5; PHOSPHO1 block: -23; HSF1 inhib: -5; CHT inh: inactive; CHT activ conf: 8; HEK293 MP dye: inactive

How did COc1cc(-c2noc(C)c2C#Cc2ccc(N)cc2)cc(OC)c1OC do in these assays?
CHT allo act: inactive; HSF1 activator: -33; PHOSPHO1 block: -19; HSF1 inhib: -17; CHT inh: inactive

Results for COc1ccc(CCNC(=O)c2cc(S(=O)(=O)N(C)c3ccccc3)ccc2Cl)cc1 ?
CHT allo act: inactive; HSF1 activator: 12; PHOSPHO1 block: -2; HSF1 inhib: 1; Hep lipid drop: -34; CHT inh: inactive

Results for COc1ccc(OCc2cc(C(=O)N3C[C@H]4CC[C@H]3C4)no2)c(Cl)c1 ?
CHT allo act: inactive; HSF1 activator: 38; PHOSPHO1 block: -37; HSF1 inhib: 15; CHT inh: inactive

Results for CC(C)C[C@@H](COc1ccccc1)N1CCN(Cc2ccccc2)CCC1=O ?
CHT allo act: 6.3*; HSF1 activator: 10; PHOSPHO1 block: 15; HSF1 inhib: 3; CHT inh: inactive; CHT activ conf: 16*; HEK293 MP dye: inactive

Results for Cc1sc2nc(CN3CCCC3)nc(N3CCN(C(=O)c4ccco4)CC3)c2c1C ?
CHT allo act: 7.3*; HSF1 activator: -5; PHOSPHO1 block: 28; HSF1 inhib: 5; Hep lipid drop: -16; CHT inh: inactive; CHT activ conf: 46*; HEK293 MP dye: -39*

Results for CN1CCN(/N=C/c2ccc(N(C)c3ccccc3)cc2)CC1 ?
CHT allo act: inactive; HSF1 activator: 8; PHOSPHO1 block: 23; HSF1 inhib: 0; Hep lipid drop: -4; CHT inh: inactive

How did CC(=O)n1cc(N(C(=O)CCl)c2ccccc2)c2ccccc21 do in these assays?
CHT allo act: inactive; HSF1 activator: -52; PHOSPHO1 block: 32; HSF1 inhib: -46; Hep lipid drop: 6; CHT inh: inactive

Results for Cc1ccc2nc(N=C(N)N)nc(C)c2c1 ?
CHT allo act: inactive; HSF1 activator: -15; PHOSPHO1 block: 16; HSF1 inhib: -3; Hep lipid drop: -18; CHT inh: inactive; CHT activ conf: 56*; HEK293 MP dye: -55*

Results for Cc1cc(=S)n(-c2ccccc2)n1C ?
CHT allo act: 7*; HSF1 activator: -1; PHOSPHO1 block: -27; HSF1 inhib: -5; Hep lipid drop: -3; CHT inh: inactive; CHT activ conf: 8; HEK293 MP dye: inactive

How did CCN(CC)C1CCN(C(=O)c2cc(COc3ccc(-n4cncn4)cc3)on2)C1 (configuration not stated) do in these assays?
CHT allo act: inactive; HSF1 activator: 5; PHOSPHO1 block: 13; HSF1 inhib: 2; Hep lipid drop: -12; CHT inh: inactive

What do the screens show for `CC(=O)Nc1ccccc1Nc1cc(C#N)c(C#N)cc1[N+](=O)[O-]`?
CHT allo act: inactive; HSF1 activator: 6; PHOSPHO1 block: -23; HSF1 inhib: -3; CHT inh: inactive

How did CC(C)C(=O)N1CCN(c2ccccc2NC(=O)c2ccc([N+](=O)[O-])o2)CC1 do in these assays?
CHT allo act: 11*; HSF1 activator: 80*; PHOSPHO1 block: 10; HSF1 inhib: 41; Hep lipid drop: -30; CHT inh: inactive; CHT activ conf: 39*; HEK293 MP dye: inactive

Results for CCc1nnc(NC(=O)CN2CCC(O)(c3ccccc3OC)CC2)s1 ?
CHT allo act: inactive; HSF1 activator: -14; PHOSPHO1 block: 20; HSF1 inhib: -7; CHT inh: inactive

Results for CCC(C)(C)NC(=O)C(c1ccccc1)N(Cc1cccs1)C(=O)Cn1nnc2ccccc21 (configuration not stated) ?
CHT allo act: inactive; HSF1 activator: 3; HSF1 inhib: 4; CHT inh: inactive; CHT activ conf: 19*; HEK293 MP dye: inactive

Screening data from PubChem BioAssay.
